Data: ChEMBL document CHEMBL3351346, “Design, synthesis, structure-function relationship, bioconversion, and pharmacokinetic evaluation of ertapenem prodrugs” (J Med Chem, 2014)

Key:
[1] = Stability in pH 6.5 simulated gastrointestinal fluid assessed as compound remaining at 50 uM after 3 hrs by LC-MS/MS method; format: ADME; details: read-out: Stability
Summary of the method: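 Compounds at 50 μM were incubated in fasted-state simulated intestinal fluid (FaSSIF, pH 6.5) for over 3 h. Percent remaining was determined by LC-MS/MS.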

[2] = Stability in pH 2.0 simulated gastric fluid assessed as compound degradation to beta-lactam ring open products at 1 uM after 60 mins by LC-MS/MS method; format: ADME; details: read-out: Drug degradation
Summary of the method: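 Incubation was in simulated gastric fluid (SGF, pH 2.0) for 60 min, with loss to the β-lactam ring-opened product measured by LC-MS/MS.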

[3] = Stability in human plasma assessed as compound remaining at 50 uM at 37 degC after 60 mins by LC-MS/MS method; format: ADME, cell-free; details: read-out: Stability
Summary of the method: (§1)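 Prodrugs were incubated in rat or human plasma for 60 min. Disappearance of prodrug and concomitant appearance of ertapenem were followed by LC-MS/MS, and in selected cases monoesters from partial hydrolysis were also monitored. Ertapenem itself was incubated the same way as a control.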

[4] = Stability in pH 7.4 phosphate buffer assessed as compound remaining at 50 uM after 3 hrs by LC-MS/MS method; format: physicochemical; details: read-out: Stability
[5] = Stability in rat plasma assessed as compound remaining at 50 uM at 37 degC after 60 mins by LC-MS/MS method; format: ADME, cell-free; details: read-out: Stability; summary of the method: as §1

remaining at 3 h, 50 µM [1] [%] | degraded at 1 h, 1 µM [2] [%] | remaining at 1 h, 50 µM [3] [%] | remaining at 3 h, 50 µM [4] [%] | remaining at 1 h, 50 µM [5] [%] | Compound
> 95 | > 25 | 0 | > 95 | 0 | Cc1oc(=O)oc1COC(=O)N1C[C@@H]2C[C@H]1C(=O)Nc1cccc(c1)C(=O)OCc1oc(=O)oc1COC(=O)C1=C(S2)[C@H](C)[C@@H]2[C@@H]([C@@H](C)O)C(=O)N12
> 95 | > 25 | 80 | > 95 | 7 | C[C@@H](O)[C@H]1C(=O)N2C(C(=O)OCC(F)(F)F)=C(S[C@@H]3CN[C@H](C(=O)Nc4cccc(C(=O)O)c4)C3)[C@H](C)[C@H]12
> 95 | > 25 | 33 | > 95 | 0 | COC(=O)OCOC(=O)C1=C(S[C@@H]2CN[C@H](C(=O)Nc3cccc(C(=O)O)c3)C2)[C@H](C)[C@@H]2[C@@H]([C@@H](C)O)C(=O)N12
> 95 | > 25 | 0 | > 95 | 0 | COC(=O)OCOC(=O)C1=C(S[C@@H]2CN[C@H](C(=O)Nc3cccc(C(=O)OCOC(=O)OC)c3)C2)[C@H](C)[C@@H]2[C@@H]([C@@H](C)O)C(=O)N12
> 95 | > 25 | 20 | > 95 | 0 | Cc1oc(=O)oc1COC(=O)N1C[C@@H]2C[C@H]1C(=O)Nc1cccc(c1)C(=O)OC/C=C\COC(=O)C1=C(S2)[C@H](C)[C@@H]2[C@@H]([C@@H](C)O)C(=O)N12
> 95 | > 25 | 20 | > 95 | 0 | C[C@@H](O)[C@H]1C(=O)N2C(C(=O)OCOC(=O)C3CCCCC3)=C(S[C@@H]3CN[C@H](C(=O)Nc4cccc(C(=O)O)c4)C3)[C@H](C)[C@H]12
> 95 | > 25 | 12 | > 95 | 0 | Cc1oc(=O)oc1COC(=O)c1cccc(NC(=O)[C@@H]2C[C@H](SC3=C(C(=O)O)N4C(=O)[C@H]([C@@H](C)O)[C@H]4[C@H]3C)CN2)c1
> 95 | > 25 | 10 | > 95 | 0 | CCOC(=O)OCOC(=O)C1=C(S[C@@H]2CN[C@H](C(=O)Nc3cccc(C(=O)O)c3)C2)[C@H](C)[C@@H]2[C@@H]([C@@H](C)O)C(=O)N12
> 95 | > 25 |  | > 95 |  | CC(C)OC(=O)c1cccc(NC(=O)[C@@H]2C[C@H](SC3=C(C(=O)O)N4C(=O)[C@H]([C@@H](C)O)[C@H]4[C@H]3C)CN2)c1
> 95 | > 25 |  | > 95 |  | C[C@@H](O)[C@H]1C(=O)N2C(C(=O)O)=C(S[C@@H]3CN[C@H](C(=O)Nc4cccc(C(=O)OCC(F)(F)F)c4)C3)[C@H](C)[C@H]12
> 95 | > 25 |  | > 95 |  | CCOC(=O)c1cccc(NC(=O)[C@@H]2C[C@H](SC3=C(C(=O)O)N4C(=O)[C@H]([C@@H](C)O)[C@H]4[C@H]3C)CN2)c1
> 95 | > 25 |  | > 95 |  | CCOC(=O)C1=C(S[C@@H]2CN[C@H](C(=O)Nc3cccc(C(=O)O)c3)C2)[C@H](C)[C@@H]2[C@@H]([C@@H](C)O)C(=O)N12
> 95 | > 25 |  | > 95 |  | CC(C)OC(=O)C1=C(S[C@@H]2CN[C@H](C(=O)Nc3cccc(C(=O)O)c3)C2)[C@H](C)[C@@H]2[C@@H]([C@@H](C)O)C(=O)N12
